Experimental data as given in the RNAGym collection of RNA variant scans (doi:10.1126/science.aae0568).
Variants at the floor of the assay were thinned out.

B1: tRNA (parent)
chain: GUUCCGUUGGCGUAAUGGUAACGCGUCUCCCUCCUAAGGAGAAGACUGCGGGUUCGAGUCCCGUACGGAACG

Variants of: B1
Test: yeast fitness relative to wild type (ratio to wild type); higher = fitter; tRNA-Arg(CCU), competitive growth, 37 C, YPD
Summary of the method: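 Variants of the tRNA-Arg(CCU) gene, chemically synthesised with a 3% per-site mutation rate at 69 sites, were placed at the native genomic locus in Saccharomyces cerevisiae. The pooled strains were competed in YPD at 37°C for 24 hours in six parallel replicates. Gene amplicons from the start population and from each end population were read by 100-nucleotide paired-end sequencing. Darwinian fitness relative to wild type came from changes in genotype frequencies; genotypes needed ≥ 100 starting reads, and estimates < 0.5 were set to 0.5.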

Point of comparison: GUUCCGUUGGCGUAAUGCUAACGCGUCUCCCUCCUAAGGAGAAGACUGCGGGUUCGAGCCCCGUACGGAACG, yeast fitness 0.559. Against it:
- GUUCCGUUGGCGUAAUGGAAGCGCGUCUGCCUCCUAAGGAGAAGACUGCGGGUUCGAGUCCCGUACGGAACG — lower, 0.543
- GUUCCGUUGGCGUAAUGCUAACGCGUCUCCCUCCUAAGGAGAAGACUACGGGUUCGAGUCCCGUACGGAACG — higher, 0.571
- GUUCCGUUGGCGUAAUGUUAACGCGUCUCCCUCCUCAGGAGAAGACUGCGGGUUCGAGUCCCGUACCGAACG — lower, ≤ 0.5
- GUUCCGUUGGCGUAAUGCUAACGCGUCUCCCUCCUAAGGAGAAGACUGCGGGAUCGAGUCCCGUACGGAACG — lower, ≤ 0.5
- GUUCCGUUGGCGUAAUGCUAACGCGUCUCCCUCCUAAGGAGAAGACUGCGAGUUCGAGUCCCGUACGGAACG — lower, 0.518
- GUUCCGUUGGCGUAAUGCUAACGCGUCUCCCUCCUAAGGAGAAGACUGCGAGUUCGGGUCCCGUAAGGAACG — lower, ≤ 0.5
- GUUCCGUUGGCGUAAUGGAGACGUGUCUCCCUCCUAAGGAGAGGACUCCGGGUUCGAGUCCCGUACGGAACG — lower, ≤ 0.5
- GUUCCGUUGGCGUAAUGCUAACGCGUCUCCCUCCUAAGCAGAAGACUGCGGGUUCGAGUCCCGUACGGAACG — higher, 0.683
- GUUCCGUUGGCGUAAUGGAUACGCGUCUCCCUCCCAAGGAGAAGACUGCGGGUUCGAGUCCCGUACGGAACG — higher, 0.82
- GUUCCGUUGGCGUAAUGUUAACGCGACUCCCUCCUAAGGAGAAGACCGCGGGUUCGAGUCCCGUACGGAACG — lower, ≤ 0.5
- GUUCCGUUGGCGUAAUGCUAACGCGACUCCCUCCUAAGGAGAAGACUGCGGGUUGGAGUCCCGUACGGAACG — lower, ≤ 0.5
- GUUCCGUUGGCGUAAUGCUAACGCGUCUCCCUCCUAAGGAGAAGACUGCGGGUUCGAGUCCCGUACUGAACG — higher, 0.632
- GUUCCGUUGGCGUAAUGCUAACGCGUCUCCCUCCUAAGGAGAAGACUGCGGGUUCGAGUCCCGUACCGAACG — higher, 0.656
- GUUCCGUUGGCGUAAUGCUAACGCGUCUCCCUCCUAAGGAGAAGACUGCGGGUUCGAGUCCCGUACAGAACG — higher, 0.728
- GUUCCGUUGGCGUAAUGCGAACGCGUCUCCCUCCUAAGGAGAAGCCUGCGGGUUCGAGUCCCGUACGGAACG — higher, 0.73
- GUUCCGUUGGCGUAAUGUUAACGCGUCUCCCCCCUAAGGAGAAGACUGCGGGUUCGGGUCCCGUACGGAACG — higher, 0.568
- GUUCCGUUGGCGUAAUGCGGACGCGUCUCCCUACCAAGGAGAAGACUGCGGGUUCGAGUCCCGUACGGAACG — lower, ≤ 0.5
- GUUCCGUUGGCGUAAUGCGAACGCGUUUCCCUCCUAAGGAGAUGACUGCGGGUUCGAGUCCCGUACUGAACG — lower, ≤ 0.5
- GUUCCGUUGGCGUAAUGCUAACGCGCCUGCGUUCUAAGGAGAAGAAUGCGGGUUCGAGUCCCGUACGGCACG — lower, ≤ 0.5
- GUUCCGUUGGCGUAAUGCUAACGCGACUCCCUCCUAAGGAGAAGGCUGCGGGUUCGAGUCCGGUACGGAACG — lower, 0.556
- GUUCCGUUGGCGUAAUGGAAACGCGUCUCCCUCCUAAGGAGAAGACUGCGGGUUCGAGUCCCGUACGGAACG — higher, 1
- GUUCCGUUGGCGUAAUGCUAACGCGUCUCCCUCCUAAGGAGAAGACUGCGGGUUCCAGUCCUGUACGGAACG — lower, ≤ 0.5
- GUUCCGUUGGCGUAAUGCUAACGCGUCUCCCUCCUAAGGAGAAGACUGCGGGUUCCAGUCCCGUACGGAACG — lower, 0.524
- GUUCCGUUGGCGUAAUGCUAACGCGUCUCCCUCCUAAGGAGAAGACUGCGGGUUCAAGUCCCGUACGGAACG — higher, 0.739
- GUUCCGUUGGCGUAAUGCUAACGCGUCUCCCUCCUAAGGACAACACUGCGGGUUAGAGUCCCGUACGGAACG — lower, ≤ 0.5
- GUUCCGUUGGCGUAAUGCUAACGCGUCUCCCUCCUAAGGAGAAGACUGCGGAUUCGAGUCCGGUACGGAACG — lower, 0.55
- GUUCCGUUGGCGUAAUGCUAACGCGUCUCCCUCCUAAGGAGAAAACUGCGGGUUCGAGUCCCGUACUGAACG — lower, ≤ 0.5
- GUUCCGUUGGCGUAAUGGACACGCGUCUCCGUCCUAAGGAGAAGACUGCGGGUUCGAGUCCCGUACGGAACG — lower, ≤ 0.5
- GUUCCGUUGGCGUAAUGGAAGCGCGUUUCCCUUCUAAGGAGAAGACUGCGGGUUCAAGUCCCGUACGGAACG — lower, ≤ 0.5
- GUUCCGUUGGCGUAAUGCUAACGCGUCUCCCUCCUAAGGAGAAGACUGCUGGAUCGAGUCCCGUACGGAACG — lower, ≤ 0.5
- GUUCCGUUGGCGUAAUGCUAACGCGUCUCCCCCCUAAGGAGAAGACUGCGGGUUCGUGUCCCGUACGGAACG — lower, ≤ 0.5
- GUUCCGUUGGCGUAAUGCUAACGCGUCUCCCUCCUAAGGAGAAGACUGCAGGUUCGAGCCCCGUACGGAACG — lower, ≤ 0.5
- GUUCCGUUGGCGUAAUGCUAACGCGUCUCCCUCCUAAGGAGAAGACCGCGAGUUCGAGUCCCGUACGGAACG — lower, ≤ 0.5
- GUUCCGUUGGCGUAAUGCUAACGCGUCGCCCUCCUAAGGAGAAGACUGCGGGUUCGAGUCUCGUCCGGAACG — lower, ≤ 0.5
- GUUCCGUUGGCGUAAUGCUAACGCGUCUCCCUCCUAAGGAGAAGACUGCGGCUUCGAGUCCCGUACGGAACG — higher, 0.819
- GUUCCGUUGGCGUAAUGCUAACGCGUCCCUCUCCUAAGGAGAGGACUGCGGGUUUGAGUCCCGUACGGAACG — lower, ≤ 0.5
- GUUCCGUUGGCGUAAUGUUAACGCGUCUCCCUCCUAAGGAGAAGGCUGCGGGUUCGAGUCCCGUACGGAACG — higher, 0.758
